Results published in ChEMBL document CHEMBL1773023, “Potent and selective phosphopeptide mimetic prodrugs targeted to the Src homology 2 (SH2) domain of signal transducer and activator of transcription 3” (J Med Chem, 2011).
pKi: −log10 of the molar value.

Target: Signal transducer and activator of transcription 3 (Homo sapiens, UniProt P40763)
Assay: Binding affinity to SH2 domain of Stat3 by fluorescence polarization assay
Outline: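 Recombinant Stat3, expressed and purified, tested against phosphopeptides and peptidomimetics in a fluorescence polarization competition assay. Affinity is reported as an inhibition constant (K_I).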

Signal transducer and activator of transcription 3, sequence (P40763 whole entry, the tested form may be a part): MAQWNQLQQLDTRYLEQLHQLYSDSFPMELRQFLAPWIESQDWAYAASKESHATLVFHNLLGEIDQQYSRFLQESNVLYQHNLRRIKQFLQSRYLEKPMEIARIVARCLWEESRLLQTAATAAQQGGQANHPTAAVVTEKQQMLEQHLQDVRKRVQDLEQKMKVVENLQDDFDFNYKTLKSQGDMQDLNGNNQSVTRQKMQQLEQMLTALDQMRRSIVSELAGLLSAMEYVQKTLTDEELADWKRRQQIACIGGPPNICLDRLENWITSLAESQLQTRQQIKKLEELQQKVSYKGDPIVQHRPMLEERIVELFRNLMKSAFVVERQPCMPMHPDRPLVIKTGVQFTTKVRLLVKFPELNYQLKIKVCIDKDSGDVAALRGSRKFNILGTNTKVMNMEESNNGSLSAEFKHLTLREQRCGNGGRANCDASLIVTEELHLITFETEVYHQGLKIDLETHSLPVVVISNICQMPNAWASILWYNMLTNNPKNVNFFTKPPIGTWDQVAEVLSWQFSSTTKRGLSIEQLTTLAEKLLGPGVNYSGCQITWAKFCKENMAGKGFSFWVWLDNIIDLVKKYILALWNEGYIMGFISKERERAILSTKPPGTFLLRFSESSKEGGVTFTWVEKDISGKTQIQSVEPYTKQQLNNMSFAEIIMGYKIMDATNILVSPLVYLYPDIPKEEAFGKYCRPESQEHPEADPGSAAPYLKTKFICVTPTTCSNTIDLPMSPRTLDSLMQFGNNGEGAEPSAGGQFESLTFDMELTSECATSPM

| Structure (SMILES) | pKi |
| --- | --- |
| C/C(=C\C(=O)N[C@@H](CC(C)C)C(=O)N1CCC[C@H]1C(=O)N[C@H](C)CCC(N)=O)c1ccc(OP(=O)(O)O)cc1 | 6.84 |
| C/C(=C\C(=O)N[C@@H](CC(C)C)C(=O)N1C[C@H]2C[C@H]2[C@H]1C(=O)N[C@@H](CCC(N)=O)C(=O)NCc1ccccc1)c1ccc(OP(=O)(O)O)cc1 | 7.37 |
| C/C(=C\C(=O)N[C@@H](CC(C)C)C(=O)N1CCC[C@H]1C(=O)NCCOC(N)=O)c1ccc(OP(=O)(O)O)cc1 | 6.69 |
| C/C(=C\C(=O)N[C@@H](CC(C)C)C(=O)N1C[C@H]2C[C@H]2[C@H]1C(=O)NCCNC(N)=O)c1ccc(OP(=O)(O)O)cc1 | 7.41 |
| C/C(=C\C(=O)N[C@H]1CCc2cccc3c2N(C1=O)[C@H](C(=O)NCCNC(N)=O)C3)c1ccc(OP(=O)(O)O)cc1 | 6.41 |
| C/C(=C\C(=O)N[C@H]1CCc2cccc3c2N(C1=O)[C@H](C(=O)N[C@H](C)CCC(N)=O)C3)c1ccc(OP(=O)(O)O)cc1 | 6.98 |
| C/C(=C\C(=O)N[C@H]1CCc2cccc3c2N(C1=O)[C@H](C(=O)NCCOC(N)=O)C3)c1ccc(OP(=O)(O)O)cc1 | 6.73 |
| C/C(=C\C(=O)N[C@H]1CCc2cccc3c2N(C1=O)[C@H](C(=O)N[C@@H](CCC(N)=O)C(=O)NCc1ccccc1)C3)c1ccc(OP(=O)(O)O)cc1 | 7.24 |
| CCCC[C@H](NC(=O)/C=C(\C)c1ccc(OP(=O)(O)O)cc1)C(=O)N1C[C@H]2C[C@H]2[C@H]1C(=O)N[C@H](C)CCC(N)=O | 7.18 |
| CCCC[C@H](NC(=O)/C=C/c1ccc(OP(=O)(O)O)cc1)C(=O)N1C[C@H]2C[C@H]2[C@H]1C(=O)N[C@@H](CCC(N)=O)C(=O)NCc1ccccc1 | 7.32 |
| C/C(=C\C(=O)N[C@@H](CC(C)C)C(=O)N1C[C@H]2C[C@H]2[C@H]1C(=O)NCCOC(N)=O)c1ccc(OP(=O)(O)O)cc1 | 6.71 |
